From ChEMBL document CHEMBL3822422, “Discovery of the First α-Amino-3-hydroxy-5-methyl-4-isoxazolepropionic Acid (AMPA) Receptor Antagonist Dependent upon Transmembrane AMPA Receptor Regulatory Protein (TARP) γ-8” (J Med Chem, 2016)

Legend:
[1] = molecular target: T1, Glutamate receptor 1 (Homo sapiens, UniProt P42261); test: (§1) Antagonist activity at human iGluA1 receptor flop isoform expressed in CHO-S cells coexpressing TARP gamma-2 assessed as inhibition of glutamate-induced increase in intracellular calcium levels after 2 mins followed by cyclothiazide/glutamate addition by fluo-4 AM dye based fluorescence imaging plate reader method; format: cell-based
[2] = Clearance in rat; format: ADME, organism-based; settings: in vivo
[3] = molecular target: T1, Glutamate receptor 1; test: as §1, with “gamma-8 and human EAAT3” for “gamma-2”; format: cell-based
How it was run: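 Transiently transfected CHO-S cells (human GluA1Q flop with TARP γ-8 and human EAAT3, DNA ratio 2:3), frozen, thawed, plated overnight at 37 °C; Fluo-4 AM loading 2 h at 22 °C. Compound added, then 2 min later glutamate (5 μM final); cyclothiazide (20 μM) plus glutamate (45 μM) 2 min after. FLIPR Ca2+ read; inhibition relative to 167 μM nonselective antagonist and buffer baseline; four-parameter logistic IC50; mean ± SEM, n ≥ 2.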

[4] = Cmax in rat plasma at 30 mg/kg, po measured on day 1; format: ADME, organism-based; design: dose 30 mg/kg, route oral
[5] = AUC in rat plasma at 30 mg/kg, po measured on day 1; format: ADME, organism-based
[6] = molecular target: T2, Cytochrome P450 1A2 (Homo sapiens, UniProt P05177); test: Inhibition of human CYP1A2; format: ADME
T2 sequence (P05177 whole entry): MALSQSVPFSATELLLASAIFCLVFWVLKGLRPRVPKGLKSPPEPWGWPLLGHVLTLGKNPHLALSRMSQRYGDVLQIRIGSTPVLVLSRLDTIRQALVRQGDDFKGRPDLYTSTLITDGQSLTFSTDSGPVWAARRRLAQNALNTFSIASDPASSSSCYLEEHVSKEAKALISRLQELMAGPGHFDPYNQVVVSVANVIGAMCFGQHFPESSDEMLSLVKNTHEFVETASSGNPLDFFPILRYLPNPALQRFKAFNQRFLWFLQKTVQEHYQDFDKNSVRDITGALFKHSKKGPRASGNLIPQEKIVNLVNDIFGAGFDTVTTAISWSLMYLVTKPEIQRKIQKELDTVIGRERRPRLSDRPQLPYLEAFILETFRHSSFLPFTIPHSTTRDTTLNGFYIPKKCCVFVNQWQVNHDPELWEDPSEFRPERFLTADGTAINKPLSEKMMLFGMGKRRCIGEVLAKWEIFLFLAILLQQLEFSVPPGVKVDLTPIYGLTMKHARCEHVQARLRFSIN

[7] = AUC in rat plasma at 30 mg/kg, po measured on day 4; format: ADME, organism-based
How it was run: (§2)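 Rats dosed orally at 30 mg/kg for 4 days; plasma Cmax and AUC determined.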

[8] = Cmax in rat plasma at 30 mg/kg, po measured on day 4; format: ADME, organism-based; design: dose 30 mg/kg, route oral; how it was run: as §2
[9] = molecular target: T1, Glutamate receptor 1; test: Antagonist activity at human iGluA1 receptor flip isoform expressed in CHO-S cells assessed as inhibition of glutamate-induced increase in intracellular calcium levels after 2 mins followed by cyclothiazide/glutamate addition by fluo-4 NW dye based fluorescence imaging plate reader method; format: cell-based
[10] = molecular target: T2, Cytochrome P450 1A2; test: Induction of CYP1A2 in human hepatocytes at 0.2 to 20 uM compared to omeprazole; format: ADME, cell-based, Hepatocyte
How it was run: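 Human hepatocytes treated over a concentration range; CYP1A2 fold induction expressed as percent of omeprazole; >30% taken as induction, <15% as none.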

[11] = molecular target: T1, Glutamate receptor 1; test: Antagonist activity at human iGluA1 receptor flop isoform expressed in CHO-S cells coexpressing TARP gamma-4 assessed as inhibition of glutamate-induced increase in intracellular calcium levels after 2 mins followed by cyclothiazide/glutamate addition by fluorescence imaging plate reader method; format: cell-based
How it was run: (§3)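 Human GluA1 flop transiently co-expressed with the TARP subtype in CHO-S cells. Frozen cells were thawed, plated at 50,000 cells/well and cultured overnight at 37 °C. Buffer was HBSS with 20 mM HEPES pH 7.4, 2.5 mM probenecid and 4 mM CaCl2. Compound was added, then cyclothiazide (20 μM final) plus glutamate (45 μM final). FLIPR Ca2+ read, normalised to full antagonist block and buffer baseline. Four-parameter IC50; mean ± SEM, n ≥ 2.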

[12] = molecular target: T1, Glutamate receptor 1; test: Antagonist activity at human iGluA1 receptor flop isoform expressed in CHO-S cells coexpressing TARP gamma-3 assessed as inhibition of glutamate-induced increase in intracellular calcium levels after 2 mins followed by cyclothiazide/glutamate addition by fluorescence imaging plate reader method; format: cell-based; how it was run: as §3
[13] = test system: Rattus norvegicus; test: Protective index, ratio of TD50 for motor impairment to ED50 for inhibition of pentylenetetrazole-induced clonic convulsions in po dosed Sprague-Dawley rat
How it was run: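 PI = inverted screen TD50 divided by PTZ ED50. For the ED50, rats were dosed orally 30 min before PTZ (35 mg/kg, sc), with n = 10 per group. Read-out was % block of clonic convulsions; ED50 given with 95% confidence limits.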

[14] = test system: Rattus norvegicus; test: Anticonvulsant activity in po dosed Sprague-Dawley rat assessed as inhibition of pentylenetetrazole-induced clonic convulsions administered 30 mins prior to PTZ dosing measured over 30 mins; format: functional
[15] = test system: Rattus norvegicus; test: Toxicity in Sprague-Dawley rat assessed as motor impairment at 30 mg/kg, po by inverted screen test; format: organism-based; settings: in vivo
How it was run: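 Oral dosing in rats, then inverted screen motor-function score. Plasma exposure measured. Mean ± SEM of ≥4 rats/group, compared with vehicle control.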

[16] = test system: Hepatocyte; test: Drug metabolism in human hepatocytes assessed as sulfation by LC/MS/MS analysis; format: ADME, cell-based
[17] = test system: UGT; test: Drug metabolism assessed as UGT-mediated compound glucuronidation in human liver microsomes; format: ADME; settings: read-out: Drug metabolism
How it was run: (§4)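 Microsomes incubated with appropriate cofactors for UGT; percent metabolism, n = 1.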

[18] = test system: UGT; test: Drug metabolism assessed as UGT-mediated compound glucuronidation in rat liver microsomes; format: ADME; settings: read-out: Drug metabolism; how it was run: as §4
[19] = test system: Hepatocyte; test: Drug metabolism in rat hepatocytes assessed as glucuronidation by LC/MS/MS analysis; format: ADME, cell-based
[20] = test system: Hepatocyte; test: Drug metabolism in rat hepatocytes assessed as glucuronidation; format: ADME, cell-based
[21] = test system: Hepatocyte; test: Drug metabolism in human hepatocytes assessed as oxidative metabolite formation; format: ADME, cell-based
[22] = test system: Hepatocyte; test: Drug metabolism in human hepatocytes assessed as glucuronidation; format: ADME, cell-based
[23] = test system: Hepatocyte; test: Drug metabolism in rat hepatocytes assessed as oxidative metabolite formation; format: ADME, cell-based

T1 sequence (P42261 whole entry, canonical isoform): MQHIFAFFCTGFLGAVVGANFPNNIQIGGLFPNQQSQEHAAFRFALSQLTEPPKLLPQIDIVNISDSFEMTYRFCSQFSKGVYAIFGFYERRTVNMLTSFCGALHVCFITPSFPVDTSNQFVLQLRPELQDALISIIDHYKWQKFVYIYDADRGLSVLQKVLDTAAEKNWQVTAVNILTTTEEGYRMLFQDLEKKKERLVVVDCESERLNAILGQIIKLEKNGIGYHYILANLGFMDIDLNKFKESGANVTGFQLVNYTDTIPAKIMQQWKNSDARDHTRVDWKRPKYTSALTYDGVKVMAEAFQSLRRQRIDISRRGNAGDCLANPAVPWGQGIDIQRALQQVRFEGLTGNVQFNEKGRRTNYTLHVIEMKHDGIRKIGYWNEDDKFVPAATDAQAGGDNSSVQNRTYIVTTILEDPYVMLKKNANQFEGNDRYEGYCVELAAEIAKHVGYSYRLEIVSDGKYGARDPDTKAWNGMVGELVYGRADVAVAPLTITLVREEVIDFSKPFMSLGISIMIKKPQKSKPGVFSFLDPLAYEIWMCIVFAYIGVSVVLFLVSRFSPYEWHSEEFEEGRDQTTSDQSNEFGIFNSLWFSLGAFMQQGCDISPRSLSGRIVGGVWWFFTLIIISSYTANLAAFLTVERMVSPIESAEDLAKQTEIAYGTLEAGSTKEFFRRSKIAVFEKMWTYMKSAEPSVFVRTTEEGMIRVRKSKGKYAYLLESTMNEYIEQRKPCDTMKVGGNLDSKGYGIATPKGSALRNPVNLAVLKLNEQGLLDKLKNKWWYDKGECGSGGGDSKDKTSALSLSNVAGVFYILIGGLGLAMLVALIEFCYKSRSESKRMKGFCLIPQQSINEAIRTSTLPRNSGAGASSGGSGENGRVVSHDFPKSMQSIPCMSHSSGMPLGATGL

Row | Structure (SMILES) | IC50 [1] | clearance [2] | IC50 [3] | IC50 [6] | IC50 [9] | also measured
1 | CN(c1ccc2[nH]ncc2c1)c1nc(-c2ccccn2)cs1 | > 83.3 µM | 71.5 mL/min/kg | 0.147 µM | 0.222 µM | > 83.3 µM | Cmax [4]: 3740 ng/mL; AUC [5]: 52300 ng·h/mL; AUC [7]: 3150 ng·h/mL; Cmax [8]: 1930 ng/mL
2 | Cn1ccc(CN(c2ccc3[nH]ncc3c2)c2nc(-c3ccccn3)cs2)n1 | 83.3 µM |  | 0.0539 µM | > 10 µM | 83.3 µM | Activity [10]: < 15%
3 | C[C@H](c1ccc2[nH]c(=O)sc2c1)c1ccn(-c2ccc(OCCO)cn2)n1 | 9.26 µM |  | 1.79 µM |  | 9.26 µM | 
4 | C[C@@H](c1ccc2[nH]c(=O)sc2c1)c1ccn(-c2ccc(CCO)cn2)n1 | 25.7 µM | 16.3 mL/min/kg | 0.0616 µM |  | 83.3 µM | 
5 | N#Cc1ccccc1-c1cc(-c2ccccn2)cn(-c2ccccc2)c1=O [PERAMPANEL] | 0.485 µM |  | 1.18 µM |  | 6.51 µM | IC50 [11]: 0.623 µM; IC50 [12]: 0.243 µM; Ratio TD50/ED50 [13]: 0.4; ED50 [14]: 10.6 mg/kg; Activity [15]: Toxic
6 | CN(c1ccc(O)cc1)c1nc(-c2ccccn2)cs1 | > 83.3 µM | 234 mL/min/kg | 2.97 µM |  | > 83.3 µM | Drug metabolism [16]: metabolite_detected; IC50 [11]: > 83.3 µM; metabolised [17]: 33%; metabolised [18]: 99%; Drug metabolism [19]: metabolite_detected; IC50 [12]: > 83.3 µM
7 | C[C@@H](c1ccc2[nH]c(=O)sc2c1)c1ccn(-c2ccccn2)n1 | 83.3 µM | 99 mL/min/kg | 0.0509 µM | > 10 µM | 9.26 µM | Activity [10]: < 15%
8 | CN(c1ccc2[nH]c(=O)sc2c1)c1nc(-c2ccccn2)cs1 | > 83.3 µM | 96.6 mL/min/kg | 0.07 µM | 0.36 µM | > 83.3 µM | 
9 | C[C@@H](c1ccc2[nH]c(=O)sc2c1)c1ccn(-c2ccc(CCC(C)(C)O)cn2)n1 | 9.26 µM | 6 mL/min/kg | 0.16 µM |  | 9.26 µM | 
10 | CC(c1ccc2[nH]c(=O)sc2c1)c1ccn(-c2ccccn2)n1 (racemic) | 83.3 µM | 115 mL/min/kg | 0.122 µM | 8.68 µM | 83.3 µM | Drug metabolism [20]: metabolite_detected; Drug metabolism [21]: metabolite_detected; Drug metabolism [22]: metabolite_detected; Drug metabolism [23]: metabolite_detected; Activity [10]: < 15%
11 | C[C@@H](c1ccc2[nH]c(=O)sc2c1)c1ccn(-c2ccc(F)cn2)n1 | 83.3 µM | 42.2 mL/min/kg | 0.0536 µM |  | 83.3 µM | 
12 | CN(c1ccc2[nH]ncc2c1)c1ccn(-c2ccccn2)n1 | > 83.3 µM | 61.3 mL/min/kg | 0.353 µM | 0.23 µM | > 83.3 µM | 
13 | CCOCCN(c1ccc2[nH]c(=O)sc2c1)c1nc(-c2ccccn2)cs1 |  |  | 0.022 µM |  |  | 
14 | C[C@H](c1ccc2[nH]c(=O)sc2c1)c1ccn(-c2ccccn2)n1 | 83.3 µM | 144 mL/min/kg | 0.615 µM | 4.67 µM | 9.26 µM | Activity [10]: < 15%
15 | C[C@H](c1ccc2[nH]c(=O)sc2c1)c1ccn(-c2ccc(CCO)cn2)n1 | 9.26 µM |  | 2.82 µM |  | 9.26 µM | 
